CatS inh = human cathepsin S inhibition; recombinant cathepsin S, AMC dipeptide fluorescence, pooled mixtures; P25774; inhibition, %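 (tested at 5 µM per compound within 10-compound mixtures)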; actives 0.06% (n = 62,000); in the data active = inhibition above about 32%, passing the limit was not always enough
CatL block = blocks human cathepsin L protease activity; purified cathepsin L, fluorogenic substrate, fluorescence; inhibition, %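 (tested at 10 µM)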; actives 0.17% (n = 58,000); AID 460; in the data active = inhibition above about 45%
Target sequence (P07711 114-288 limits assumed): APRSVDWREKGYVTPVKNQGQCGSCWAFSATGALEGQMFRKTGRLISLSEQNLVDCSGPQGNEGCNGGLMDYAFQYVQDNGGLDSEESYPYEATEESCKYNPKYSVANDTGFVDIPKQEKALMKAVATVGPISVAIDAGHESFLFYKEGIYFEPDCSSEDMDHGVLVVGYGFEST
Target sequence (P07711 292-333 limits assumed): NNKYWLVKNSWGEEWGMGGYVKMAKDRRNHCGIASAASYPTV
Hsp90 inh = displaces geldanamycin probe from tumor Hsp90; P07900; NCI-N417 lysate Hsp90, Cy3B-geldanamycin FP displacement; inhibition, % at 30 µM; actives 0.35% (n = 64,000); AID 429;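 active = inhibition above 50%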
CatB mix inh = inhibitors of human cathepsin B in compound mixtures; P07858; Purified cathepsin B, AMC dipeptide fluorescence; inhibition, %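 (ten-compound pools at 5 µM per compound and 50 µM total)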; actives 0.06% (n = 62,000); AID 488; in the data active = inhibition above about 22%, passing the limit was not always enough
CatB inh = inhibitors of human cathepsin B. P07858. purified cathepsin B, fluorogenic substrate, fluorescence. inhibition, %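 (tested at 10 µM)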. actives 0.1% (n = 63,000); in the data active = inhibition above about 21%
AP complement = orthogonal test for alternative complement pathway inhibitors | Human serum alternative complement pathway, LPS-coated ELISA, C3 deposition; tested in compound mixtures | inhibition, % at 5 µM | actives 0.08% (n = 62,000) | AID 1235;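 active = inhibition above 30% in each of the two pooled mixtures holding the compound, so the lower value exceeds 30%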
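Assay system: Human serum alternative complement pathway, C3 deposition on LPS-coated wells | Incubation: 1 h serum-compound exposure at 37 °C | Doses: 5 µM per compound in ten-compound mixtures | Read-out: Percent inhibition | Technique: ELISA with HRP anti-human C3 antibody, TMB substrate, absorbance 450 nm | Replication: Two pool placements per compound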
A number is an active result; 0 = inactive; - = no result given. Most compounds without a hit are left out; they make up all but 0.69% or so of the library.

SMILES	CatS inh	CatL block	Hsp90 inh	CatB mix inh	CatB inh	AP complement
CCN(CC(N)=O)S(=O)(=O)c1ccc(Br)cc1	0	0	0	0	0	0
CC(C)n1c(SCCCc2ccccc2)nc2c1c(=O)[nH]c(=O)n2C	0	0	0	0	0	33
C=CCN1CCc2cc(O)c(O)cc2C(c2ccccc2)C1 (configuration not stated)	-	-	56	-	-	-
CCOC(=O)c1ccccc1NC(=O)Cn1c(-c2nonc2N)nc2ccccc21	0	0	0	0	59	0
Cn1c(=O)c2c(-c3ccccc3)n(-n3cnnc3)cc2n(C)c1=O	0	0	0	50	59	0
C/C(N)=N\S(=O)(=O)c1ccc(Cl)cc1	0	0	0	0	29	0
COc1ccc(-c2cc(N)n(S(=O)(=O)c3c(F)c(F)c(F)c(F)c3F)n2)cc1OC	0	0	0	0	0	0
N#Cc1ccc(CSc2nnc(Nc3ccccc3)s2)cc1	0	0	85	0	0	0
CCOC(=O)c1sc2nc(NC(=O)COc3ccccc3)sc2c1C	0	0	0	0	0	0
O=C(O)CCSc1nc2ccccc2s1	0	0	0	0	0	0
Cc1cnn(Cc2ccccc2)c1N	0	0	0	0	0	0
O=C1c2ccccc2C(=O)N1CCc1nc2ccccc2c(=O)n1CCCn1ccnc1	0	0	0	0	0	0
CC1CCCN(C(=O)Cn2c(-c3nonc3N)nc3ccccc32)C1 (configuration not stated)	0	0	0	0	0	0
C=CCN1CCc2c(cc(O)c(O)c2Cl)C(c2ccccc2)C1 (configuration not stated)	-	-	76	-	-	-
CCCCS(=O)(=O)Nc1cc(OC)cc2cccnc12	-	-	0	-	-	-
Cc1cc(C)n(-c2nc3c(c(=O)n(Cc4ccc(Cl)c(Cl)c4)c(=O)n3C)n2C)n1	0	0	0	0	0	0
CCOC(=O)c1sc2nc(NC(=O)c3cccs3)sc2c1C	0	0	63	0	0	0
Cc1cc(C)c2c(n1)sc1c(N3CCN(CCO)CC3)ncnc12	0	0	0	0	0	0
CCOc1ccc(OCC)c(N=c2oc3c(C)ncc(CO)c3cc2C(N)=O)c1	0	0	0	0	0	84
O=C(O)/C=C/c1ccc(O)c(O)c1	0	0	53	0	-	0
COc1ccc2c3c(cccc13)NN=C2C	0	-	86	0	0	0
O=C(c1cncc(Br)c1)N1CCN(c2ccc(N3CCOCC3)nn2)CC1	0	0	0	0	52	0
c1ccc2sc(SCc3ccc(-c4nnco4)cc3)nc2c1	0	0	91	0	0	0
O=C(c1ccc(N2CCOCC2)nc1)N1CCOCC1	0	0	0	0	0	0
C=CCn1c(NC(=O)c2ccccc2)c(C#N)c2nc3ccccc3nc21	0	0	63	0	0	0
SMILES	CatS inh	CatL block	Hsp90 inh	CatB mix inh	CatB inh	AP complement
COc1ccc2c(c1)c1c(C)c3cnccc3c(C)c1n2CCCN	-	-	0	-	-	-
COc1ccc(N2CCN(S(=O)(=O)/C=C/c3ccccc3)CC2)cc1	0	0	0	0	0	0
COc1ccc(Oc2c(OC)cc(NCCCCCNC(C)C)c3ncccc23)cc1	-	-	0	-	-	-
CC(C)COCC(CN(Cc1ccccc1)c1ccccc1)N1CCCC1 (configuration not stated)	-	-	64	-	-	-
CCCc1cc(C(=O)NCC(C)C)no1	0	0	0	0	0	0
CSc1nc(N2CCN(CCO)CC2)c2sc3nc(-c4ccco4)c4c(c3c2n1)CCC4	0	72	-	0	0	0
C=CCn1c(NC(=O)c2ccccc2Cl)c(C#N)c2nc3ccccc3nc21	0	0	61	0	0	0
CC1(C)CCC2=C(O1)c1ccccc1C(=O)C2=O	-	-	89	-	-	-
Nc1nonc1-c1nc2ccccc2n1CC(=O)NC1CCCC1	0	0	0	0	0	0
Nc1nonc1-c1nc2ccccc2n1Cc1ccccc1	0	0	0	43	0	0
CN1CCN(S(=O)(=O)c2ccc(N3CCN(S(=O)(=O)/C=C/c4ccccc4)CC3)nc2)CC1	0	91	0	0	0	0
CC(COc1ccccc1)N(CCCl)Cc1ccccc1 (configuration not stated)	0	0	0	0	0	0
Cc1cccc(C2CN(C)CCc3c2cc(O)c(O)c3Cl)c1 (configuration not stated)	-	-	69	-	-	-
COc1cc(/C=C/C(=O)CC(=O)/C=C/c2ccc(O)c(OC)c2)ccc1O	0	0	0	0	0	0

Compound activity deposited in PubChem BioAssay by several laboratories.
